# Assay results published in ChEMBL document CHEMBL1152462, “Betulinic acid derivatives that target gp120 and inhibit multiple genetic subtypes of human immunodeficiency virus type 1” (Antimicrob Agents Chemother, 2008).
# The source made the active and inactive calls. The calls are words filed in the database; no cut-off is given here.
# Tests used:
# [1] = molecular target: Envelope glycoprotein gp160 (Human immunodeficiency virus type 1 group M subtype B (isolate YU-2)(HIV-1)) (UniProt P35961); test: Inhibition of HIV1 (isolate YU2) envelope glycoprotein 120-mediated membrane fusion between virus-transfected african green monkey COS cells and human TZM-bl cells by luciferase-based cell-cell fusion assay in presence of IC9564; conditions: Human immunodeficiency virus type 1 (isolate YU2)
# [2] = tested on: Human immunodeficiency virus 1; test: Antiviral activity against HIV1 Q259.d2.17 infected in human TZM-b1 cells assessed as inhibition of viral infection after 2 days postinfection by luciferase reporter gene assay; format: functional, organism-based; conditions: Human immunodeficiency virus 1, Q259.d2.17, TZM-b1, 48 h
# Procedure, shortened: (§1)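 Single-round infection of TZM-bl cells with 200 TCID50 of virus in the presence of varying compound concentrations, top concentration 15 µM. After 2 days, medium was removed and Bright-Glo reagent added to read luminescence. IC50 is the concentration giving 50% reduction in luciferase RLU relative to virus-control wells.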
# [3] = tested on: Human immunodeficiency virus 1; test: Antiviral activity against HIV1 CAP.2.00.G3 infected in human TZM-b1 cells assessed as inhibition of viral infection after 2 days postinfection by luciferase reporter gene assay; format: functional, organism-based; conditions: Human immunodeficiency virus 1, CAP.2.00.G3, TZM-b1, 48 h; procedure, shortened: as §1
# [4] = tested on: Human immunodeficiency virus 1; test: Antiviral activity against HIV1 Q769.d22 infected in human TZM-b1 cells assessed as inhibition of viral infection after 2 days postinfection by luciferase reporter gene assay; format: functional, organism-based; conditions: Human immunodeficiency virus 1, Q769.d22, TZM-b1, 48 h; procedure, shortened: as §1
# [5] = tested on: Human immunodeficiency virus 1; test: Antiviral activity against HIV1 ZM214M.PL15 infected in human TZM-b1 cells assessed as inhibition of viral infection after 2 days postinfection by luciferase reporter gene assay; format: functional, organism-based; conditions: Human immunodeficiency virus 1, ZM214M.PL15, TZM-b1, 48 h; procedure, shortened: as §1
# [6] = tested on: Human immunodeficiency virus 1; test: Antiviral activity against HIV1 Q842.d12 infected in human TZM-b1 cells assessed as inhibition of viral infection after 2 days postinfection by luciferase reporter gene assay; format: functional, organism-based; conditions: Human immunodeficiency virus 1, Q842.d12, TZM-b1, 48 h; procedure, shortened: as §1
# [7] = tested on: Human immunodeficiency virus 1; test: Antiviral activity against HIV1 NL4-3 infected in human TZM-b1 cells assessed as inhibition of viral infection after 2 days postinfection by luciferase reporter gene assay; format: functional, organism-based; conditions: Human immunodeficiency virus 1, NL4-3, TZM-b1, 48 h; procedure, shortened: as §1
# [8] = tested on: Human immunodeficiency virus 1; test: Antiviral activity against HIV1 TRO.11 infected in human TZM-b1 cells assessed as inhibition of viral infection after 2 days postinfection by luciferase reporter gene assay; format: functional, organism-based; conditions: Human immunodeficiency virus 1, TRO.11, TZM-b1, 48 h; procedure, shortened: as §1
# [9] = tested on: Human immunodeficiency virus 1; test: Antiviral activity against HIV1 Q168.a2 infected in human TZM-b1 cells assessed as inhibition of viral infection after 2 days postinfection by luciferase reporter gene assay; format: functional, organism-based; conditions: Human immunodeficiency virus 1, Q168.a2, TZM-b1, 48 h; procedure, shortened: as §1
# [10] = Cytotoxicity against human TZM-bl cells at 15 uM after 2 days by trypan blue exclusion assay; format: cell-based; conditions: 48 h
# [11] = tested on: Human immunodeficiency virus 1; test: Antiviral activity against HIV1 CAP244.2.00.D3 infected in human TZM-b1 cells assessed as inhibition of viral infection after 2 days postinfection by luciferase reporter gene assay; format: functional, organism-based; conditions: Human immunodeficiency virus 1, CAP244.2.00.D3, TZM-b1, 48 h; procedure, shortened: as §1
# [12] = tested on: Human immunodeficiency virus 1; test: Antiviral activity against HIV1 Q461.e2 infected in human TZM-b1 cells assessed as inhibition of viral infection after 2 days postinfection by luciferase reporter gene assay; format: functional, organism-based; conditions: Human immunodeficiency virus 1, Q461.e2, TZM-b1, 48 h; procedure, shortened: as §1
# [13] = tested on: Human immunodeficiency virus 1; test: Antiviral activity against HIV1 Du151.2 infected in human TZM-b1 cells assessed as inhibition of viral infection after 2 days postinfection by luciferase reporter gene assay; format: functional, organism-based; conditions: Human immunodeficiency virus 1, Du151.2, TZM-b1, 48 h; procedure, shortened: as §1
# [14] = tested on: Human immunodeficiency virus 1; test: Antiviral activity against HIV1 REJO4541.67 infected in human TZM-b1 cells assessed as inhibition of viral infection after 2 days postinfection by luciferase reporter gene assay; format: functional, organism-based; conditions: Human immunodeficiency virus 1, REJO4541.67, TZM-b1, 48 h; procedure, shortened: as §1
# HOS [15] = test: Inhibition of HIV1 Ba-L gp120/CD4 complex binding to CCR5 expressing HOS cells at 5 µg/ml after 1 hr by competitive binding assay; conditions: Human immunodeficiency virus 1
# [16] = tested on: Human immunodeficiency virus 1; test: Inhibition of V3-speciifc monoclonal antibody […] binding to HIV1 Ba-L gp120 by ELISA-based competitive binding assay
# [17] = tested on: Human immunodeficiency virus 1; test: Antiviral activity against HIV1 WITO4160.33 infected in human TZM-b1 cells assessed as inhibition of viral infection after 2 days postinfection by luciferase reporter gene assay; format: functional, organism-based; conditions: Human immunodeficiency virus 1, WITO4160.33, TZM-b1, 48 h; procedure, shortened: as §1
# [18] = tested on: Human immunodeficiency virus 1; test: Antiviral activity against HIV1 ZM109F.PB4 infected in human TZM-b1 cells assessed as inhibition of viral infection after 2 days postinfection by luciferase reporter gene assay; format: functional, organism-based; conditions: Human immunodeficiency virus 1, ZM109F.PB4, TZM-b1, 48 h; procedure, shortened: as §1
# [19] = tested on: Human immunodeficiency virus 1; test: Inhibition of V3-speciifc monoclonal antibody 447-52D binding to HIV1 3B gp120 by ELISA-based competitive binding assay
# [20] = tested on: Human immunodeficiency virus 1; test: Antiviral activity against HIV1 ZM55F.PB28a infected in human TZM-b1 cells assessed as inhibition of viral infection after 2 days postinfection by luciferase reporter gene assay; format: functional, organism-based; conditions: Human immunodeficiency virus 1, ZM55F.PB28a, TZM-b1, 48 h; procedure, shortened: as §1
# [21] = tested on: Human immunodeficiency virus 1; test: Antiviral activity against HIV1 Q23.71 infected in human TZM-b1 cells assessed as inhibition of viral infection after 2 days postinfection by luciferase reporter gene assay; format: functional, organism-based; conditions: Human immunodeficiency virus 1, Q23.71, TZM-b1, 48 h; procedure, shortened: as §1
# [22] = Ratio of inhibition of HIV1 […] envelope glycoprotein 120-mediated membrane fusion to inhibition of HIV1 (isolate YU2) envelope glycoprotein 120-mediated membrane fusion
# [23] = tested on: Human immunodeficiency virus 1; test: Antiviral activity against HIV1 6535.3 infected in human TZM-b1 cells assessed as inhibition of viral infection after 2 days postinfection by luciferase reporter gene assay; format: functional, organism-based; conditions: Human immunodeficiency virus 1, 6535.3, TZM-b1, 48 h; procedure, shortened: as §1
# [24] = Cytotoxicity against human TZM-bl cells after 2 days by trypan blue exclusion assay; format: cell-based; conditions: 48 h
# [25] = tested on: Human immunodeficiency virus 1; test: Antiviral activity against HIV1 QH0515.1 infected in human TZM-b1 cells assessed as inhibition of viral infection after 2 days postinfection by luciferase reporter gene assay; format: functional, organism-based; conditions: Human immunodeficiency virus 1, QH0515.1, TZM-b1, 48 h; procedure, shortened: as §1
# [26] = tested on: Human immunodeficiency virus 1; test: Inhibition of V3-speciifc monoclonal antibody 39F binding to HIV1 3B gp120 by ELISA-based competitive binding assay
# [27] = tested on: Human immunodeficiency virus 1; test: Antiviral activity against HIV1 RHPA4259.7 infected in human TZM-b1 cells assessed as inhibition of viral infection after 2 days postinfection by luciferase reporter gene assay; format: functional, organism-based; conditions: Human immunodeficiency virus 1, RHPA4259.7, TZM-b1, 48 h; procedure, shortened: as §1
# HOS [28] = test: Inhibition of HIV1 3B gp120/CD4 complex binding to CCR5 expressing HOS cells at […] after 1 hr by competitive binding assay; format: cell-based; conditions: Human immunodeficiency virus 1
# Procedure, shortened: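 HOS.CCR5 cells were plated on poly-D-lysine and held overnight at 37°C. Soluble CD4 (4.5 nM) was premixed 1:1 with gp120 (Ba-L or IIIB) for 15 min at room temperature. The complex was added to cells with compound at 5 µg/ml for 1 h at 37°C. Bound gp120 was detected with FITC anti-gp120 (1 h), washed three times in PBS, and read by fluorescence at 490/520 nm.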
# [29] = tested on: Human immunodeficiency virus 1; test: Inhibition of V3-speciifc monoclonal antibody 447-52 binding to HIV1 Ba-L gp120 by ELISA-based competitive binding assay
# [30] = tested on: Human immunodeficiency virus 1; test: Antiviral activity against HIV1 Du123.6 infected in human TZM-b1 cells assessed as inhibition of viral infection after 2 days postinfection by luciferase reporter gene assay; format: functional, organism-based; conditions: Human immunodeficiency virus 1, Du123.6, TZM-b1, 48 h; procedure, shortened: as §1
# [31] = tested on: Human immunodeficiency virus 1; test: Antiviral activity against HIV1 HXB2 infected in human TZM-b1 cells assessed as inhibition of viral infection after 2 days postinfection by luciferase reporter gene assay; format: functional, organism-based; conditions: Human immunodeficiency virus 1, HXB2, TZM-b1, 48 h; procedure, shortened: as §1
# [32] = tested on: Human immunodeficiency virus 1; test: Antiviral activity against HIV1 5768.4 infected in human TZM-b1 cells assessed as inhibition of viral infection after 2 days postinfection by luciferase reporter gene assay; format: functional, organism-based; conditions: Human immunodeficiency virus 1, 5768.4, TZM-b1, 48 h; procedure, shortened: as §1
# [33] = tested on: Human immunodeficiency virus 1; test: Antiviral activity against HIV1 ZM197M.PB7 infected in human TZM-b1 cells assessed as inhibition of viral infection after 2 days postinfection by luciferase reporter gene assay; format: functional, organism-based; conditions: Human immunodeficiency virus 1, ZM197M.PB7, TZM-b1, 48 h; procedure, shortened: as §1
# [34] = tested on: Human immunodeficiency virus 1; test: Antiviral activity against HIV1 Du422.1 infected in human TZM-b1 cells assessed as inhibition of viral infection after 2 days postinfection by luciferase reporter gene assay; format: functional, organism-based; conditions: Human immunodeficiency virus 1, Du422.1, TZM-b1, 48 h; procedure, shortened: as §1
# [35] = tested on: Human immunodeficiency virus 1; test: Antiviral activity against HIV1 SS1196.1 infected in human TZM-b1 cells assessed as inhibition of viral infection after 2 days postinfection by luciferase reporter gene assay; format: functional, organism-based; conditions: Human immunodeficiency virus 1, SS1196.1, TZM-b1, 48 h; procedure, shortened: as §1
# Sequence of Envelope glycoprotein gp160 (Human immunodeficiency virus type 1 group M subtype B (isolate YU-2)(HIV-1)) (P35961 whole entry, the tested form may be a part): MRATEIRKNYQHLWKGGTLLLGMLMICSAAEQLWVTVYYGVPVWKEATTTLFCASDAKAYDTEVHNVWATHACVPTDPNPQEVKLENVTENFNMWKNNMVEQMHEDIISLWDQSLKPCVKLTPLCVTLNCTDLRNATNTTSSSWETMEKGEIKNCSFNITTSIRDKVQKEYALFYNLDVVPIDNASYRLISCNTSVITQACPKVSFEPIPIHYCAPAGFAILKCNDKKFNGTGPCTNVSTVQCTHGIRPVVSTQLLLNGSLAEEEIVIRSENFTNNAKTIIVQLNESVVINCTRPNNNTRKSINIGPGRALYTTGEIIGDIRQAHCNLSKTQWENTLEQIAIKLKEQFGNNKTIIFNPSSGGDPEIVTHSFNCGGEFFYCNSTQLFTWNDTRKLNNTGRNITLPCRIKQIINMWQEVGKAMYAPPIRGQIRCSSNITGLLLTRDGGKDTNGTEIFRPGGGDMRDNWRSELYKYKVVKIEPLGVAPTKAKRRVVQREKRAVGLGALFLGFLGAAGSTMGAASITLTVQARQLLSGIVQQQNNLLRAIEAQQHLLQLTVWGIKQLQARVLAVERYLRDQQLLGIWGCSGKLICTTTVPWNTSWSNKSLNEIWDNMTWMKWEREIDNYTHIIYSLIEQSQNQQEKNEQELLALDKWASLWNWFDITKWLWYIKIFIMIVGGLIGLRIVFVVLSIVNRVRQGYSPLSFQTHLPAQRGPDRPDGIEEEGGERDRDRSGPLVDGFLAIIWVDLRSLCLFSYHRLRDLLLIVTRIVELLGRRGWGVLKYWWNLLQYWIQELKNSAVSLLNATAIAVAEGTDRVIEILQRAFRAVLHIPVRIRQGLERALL
Compound,IC50 [2] [nM],IC50 [3] [nM],IC50 [4] [nM],IC50 [5] [nM],IC50 [6] [nM],IC50 [7] [nM],IC50 [8] [nM],IC50 [9] [nM],Activity [10],IC50 [11] [nM],IC50 [12] [nM],IC50 [13] [nM],IC50 [14] [nM],IC50 [18] [nM],IC50 [20] [nM],IC50 [21] [nM],IC50 [24] [nM],IC50 [25] [nM],IC50 [27] [nM],IC50 [30] [nM],other results
Cc1ccc(-c2ccc3c(c2)C=C(C(=O)Nc2ccc(C[N+](C)(C)C4CCOCC4)cc2)CCC3)cc1,,,,,,,,,,,,,,,,,,,,,Activity [1]: 0.053 ng/mL
C=C(C)[C@@H]1CC[C@]2(C(=O)NCCCCCCCC(=O)N[C@@H](CC(C)C)[C@H](O)CC(=O)O)CC[C@]3(C)[C@H](CC[C@@H]4[C@@]5(C)CC[C@H](O)C(C)(C)[C@@H]5CC[C@]43C)[C@@H]12,250,80,4070,70,810,100,750,620,Non-toxic,1210,310,810,1070,810,750,1610,> 50000,1260,820,90,inhibition (HOS [15]): Active; inhibition [16]: inactive; IC50 [17]: 390 nM; inhibition [19]: Dose-dependent effect; Ratio [22]: 30; IC50 [23]: 7300 nM; inhibition [26]: Dose-dependent effect; inhibition (HOS [28]): Active; inhibition [29]: Active; IC50 [31]: 80 nM; IC50 [32]: 670 nM; IC50 [33]: 90 nM; IC50 [34]: 650 nM; IC50 [35]: 210 nM
enfuvirtide,1010,2230,2230,2670,2450,1910,1670,780,Non-toxic,1830,1740,450,1110,90,710,910,> 50000,2230,760,330,IC50 [32]: 1450 nM; IC50 [33]: 2230 nM; IC50 [34]: 560 nM; IC50 [35]: 1020 nM
C=C(C)[C@@H]1CC[C@]2(C(=O)NCCCCCCCNC(C)=O)CC[C@]3(C)[C@H](CC[C@@H]4[C@@]5(C)CC[C@H](O)C(C)(C)[C@@H]5CC[C@]43C)[C@@H]12,280,140,3700,48,390,110,790,310,Non-toxic,400,380,190,850,400,340,450,> 50000,1050,640,80,IC50 [17]: 140 nM; IC50 [23]: 1030 nM; IC50 [31]: 70 nM; IC50 [32]: 450 nM; IC50 [33]: 90 nM; IC50 [34]: 170 nM; IC50 [35]: 220 nM
